Measurements taken from ChEMBL document CHEMBL2062449, “Eco-friendly synthesis and biological evaluation of substituted pyrano[2,3-c]pyrazoles” (Bioorg Med Chem Lett, 2012).
Values after ≈ are worked out from the molar mass of the structure shown.

How the values were obtained:
MCF7 [1] = test: Cytotoxicity against estrogen receptor-positive human MCF7 cells assessed as inhibition of cell proliferation at 1 ug/ml after 24 hrs by MTT assay; format: functional; details: MCF7, 24 h
Method in brief: (§1)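 MTT assay on MCF-7 human breast cancer cells, Taxol as reference; percentage inhibition of cell proliferation read at graded concentrations from 0.1 to 50 μg/mL (typically five or six levels per compound); IC50 in μg/mL derived from the inhibition series.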

Escherichia coli [2] = test: Antibacterial activity against Escherichia coli after 18 to 24 hrs by broth microdilution method; format: functional
Staphylococcus aureus [3] = test: Antibacterial activity against Staphylococcus aureus at […] after 24 hrs by agar diffusion method; format: functional
Method in brief: (§2)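 Single-concentration antibacterial screen at 100 μg/50 μL per test against the standard bacterial strains.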

Rattus norvegicus [4] = test: Antiinflammatory activity in Wistar rat assessed as protection against carrageenan-induced paw edema at 100 mg/kg, po administered 1 hr before carrageenan challenge measured after 3 hrs; format: functional
Staphylococcus aureus [5] = test: Antibacterial activity against Staphylococcus aureus after 18 to 24 hrs by broth microdilution method; format: functional
Pseudomonas aeruginosa [6] = test: Antibacterial activity against Pseudomonas aeruginosa after 18 to 24 hrs by broth microdilution method; format: functional
MCF7 [7] = test: Cytotoxicity against estrogen receptor-positive human MCF7 cells assessed as inhibition of cell proliferation at 2 ug/ml after 24 hrs by MTT assay; format: functional; details: MCF7, 24 h; method in brief: as §1
Rattus norvegicus [8] = test: Antiinflammatory activity in Wistar rat assessed as protection against carrageenan-induced paw edema at 100 mg/kg, po administered 1 hr before carrageenan challenge measured after 4 hrs; format: functional
MCF7 [9] = test: Cytotoxicity against estrogen receptor-positive human MCF7 cells assessed as inhibition of cell proliferation at 3 ug/ml after 24 hrs by MTT assay; format: functional; details: MCF7, 24 h; method in brief: as §1
Rattus norvegicus [10] = test: Antiinflammatory activity in Wistar rat assessed as protection against carrageenan-induced paw edema at 100 mg/kg, po administered 1 hr before carrageenan challenge measured after 2 hrs; format: functional
Escherichia coli [11] = test: Antibacterial activity against Escherichia coli at […] after 24 hrs by agar diffusion method; format: functional; method in brief: as §2
Bacillus subtilis [12] = test: Antibacterial activity against Bacillus subtilis at […] after 24 hrs by agar diffusion method; format: functional; method in brief: as §2
MCF7 [13] = test: Cytotoxicity against estrogen receptor-positive human MCF7 cells assessed as inhibition of cell proliferation at 5 ug/ml after 24 hrs by MTT assay; format: functional; details: MCF7, 24 h; method in brief: as §1
Pseudomonas aeruginosa [14] = test: Antibacterial activity against Pseudomonas aeruginosa at 100 ug/[…] after 24 hrs by agar diffusion method; format: functional; method in brief: as §2
Bacillus subtilis [15] = test: Antibacterial activity against Bacillus subtilis after 18 to 24 hrs by broth microdilution method; format: functional
MCF7 [16] = test: Cytotoxicity against estrogen receptor-positive human MCF7 cells assessed as inhibition of cell proliferation at 4 ug/ml after 24 hrs by MTT assay; format: functional; details: MCF7, 24 h; method in brief: as §1
Rattus norvegicus [17] = test: Antiinflammatory activity in Wistar rat assessed as protection against carrageenan-induced paw edema at 100 mg/kg, po administered 1 hr before carrageenan challenge measured after 30 mins; format: functional
Rattus norvegicus [18] = test: Antiinflammatory activity in Wistar rat assessed as protection against carrageenan-induced paw edema at 100 mg/kg, po administered 1 hr before carrageenan challenge measured after 1 hr; format: functional
MCF7 [19] = test: Cytotoxicity against estrogen receptor-positive human MCF7 cells assessed as inhibition of cell proliferation after 24 hrs by MTT assay; format: functional, cell-based; method in brief: as §1
MCF7 [20] = test: Cytotoxicity against estrogen receptor-positive human MCF7 cells assessed as inhibition of cell proliferation at 10 ug/ml after 24 hrs by MTT assay; format: functional; details: MCF7, 24 h; method in brief: as §1
MCF7 [21] = test: Cytotoxicity against estrogen receptor-positive human MCF7 cells assessed as inhibition of cell proliferation at 25 ug/ml after 24 hrs by MTT assay; format: functional; details: MCF7, 24 h; method in brief: as §1
MCF7 [22] = test: Cytotoxicity against estrogen receptor-positive human MCF7 cells assessed as inhibition of cell proliferation at 50 ug/ml after 24 hrs by MTT assay; format: functional; details: MCF7, 24 h; method in brief: as §1
[23] = Homo sapiens, MCF7, 24 h, read-out: IC50

For `Cc1n[nH]c2c1C(c1cccs1)C(C#N)=C(N)O2` (stereo unspecified), the inhibition at 1 µg/mL (MCF7 [1]) was 0.28%, the MIC (Escherichia coli [2]) was 3.12 µg/mL (≈ 12.1 µM) and the “inhibition zone (IZ)” value (Staphylococcus aureus [3]) was 15 mm. The Activity (Rattus norvegicus [4]) was 64.5%, the MIC (Staphylococcus aureus [5]) was 3.12 µg/mL (≈ 12.1 µM) and the MIC (Pseudomonas aeruginosa [6]) was 3.12 µg/mL (≈ 12.1 µM). The inhibition at 2 µg/mL (MCF7 [7]) was 19.1%, the Activity (Rattus norvegicus [8]) was 51.6% and the inhibition at 3 µg/mL (MCF7 [9]) was 22%. For the same compound, the Activity (Rattus norvegicus [10]) was 50.8%, the “inhibition zone (IZ)” value (Escherichia coli [11]) was 20 mm and the “inhibition zone (IZ)” value (Bacillus subtilis [12]) was 18 mm. For the same compound, the inhibition at 5 µg/mL (MCF7 [13]) was 61.7%, the “inhibition zone (IZ)” value (Pseudomonas aeruginosa [14]) was 14 mm and the MIC (Bacillus subtilis [15]) was 3.12 µg/mL (≈ 12.1 µM). It also gave an inhibition at 4 µg/mL (MCF7 [16]) of 41.8%, an Activity (Rattus norvegicus [17]) of 23.5% and an Activity (Rattus norvegicus [18]) of 38.8%. It also gave an IC50 (MCF7 [19]; [23]) of 4.44 µg/mL.

`Cc1nn(-c2ccccc2)c2c1C(c1cccc(Oc3ccccc3)c1)C(C#N)=C(N)O2` (stereo unspecified) was tested, and the MIC (Escherichia coli [2]) was 6.25 µg/mL (≈ 14.9 µM), the “inhibition zone (IZ)” value (Staphylococcus aureus [3]) was 15 mm and the MIC (Staphylococcus aureus [5]) was 3.12 µg/mL (≈ 7.43 µM). The MIC (Pseudomonas aeruginosa [6]) was 3.12 µg/mL (≈ 7.43 µM), the “inhibition zone (IZ)” value (Escherichia coli [11]) was 18 mm and the MIC (Bacillus subtilis [15]) was 6.25 µg/mL (≈ 14.9 µM).

In the case of `COc1ccc(C2C(C#N)=C(N)Oc3c2c(C)nn3-c2ccccc2)cc1` (stereo unspecified), the inhibition at 1 µg/mL (MCF7 [1]) is reported as 0.76%, the inhibition at 10 µg/mL (MCF7 [20]) is reported as 8.99% and the “inhibition zone (IZ)” value (Staphylococcus aureus [3]) is reported as 5 mm. For the same compound, the Activity (Rattus norvegicus [4]) was 52.6%, the inhibition at 25 µg/mL (MCF7 [21]) was 11.6% and the Activity (Rattus norvegicus [8]) was 45%. The Activity (Rattus norvegicus [10]) was 39.7%, the “inhibition zone (IZ)” value (Escherichia coli [11]) was 10 mm and the “inhibition zone (IZ)” value (Bacillus subtilis [12]) was 4 mm. The inhibition at 5 µg/mL (MCF7 [13]) was 4.19%, the “inhibition zone (IZ)” value (Pseudomonas aeruginosa [14]) was 6 mm and the inhibition at 50 µg/mL (MCF7 [22]) was 30%. For the same compound, the Activity (Rattus norvegicus [17]) was 11.7% and the Activity (Rattus norvegicus [18]) was 25%.

In the case of `CC(=O)O[C@H]1C(=O)[C@@]2(C)[C@H]([C@H](OC(=O)c3ccccc3)[C@]3(O)C[C@H](OC(=O)[C@H](O)[C@@H](NC(=O)c4ccccc4)c4ccccc4)C(C)=C1C3(C)C)[C@]1(OC(C)=O)CO[C@@H]1C[C@@H]2O` [PACLITAXEL], the IC50 (MCF7 [19]; mcf7) is reported as 15 nM.

`O=C(O)c1cn(C2CC2)c2cc(N3CCNCC3)c(F)cc2c1=O` [CIPROFLOXACIN] showed an MIC (Staphylococcus aureus [5]) of 1.56 µg/mL (≈ 4.71 µM), an MIC (Pseudomonas aeruginosa [6]) of 1.56 µg/mL (≈ 4.71 µM) and an MIC (Bacillus subtilis [15]) of 1.56 µg/mL (≈ 4.71 µM).

For `Cc1nn(-c2ccccc2)c2c1C(c1ccccc1)C(C#N)=C(N)O2` (stereo unspecified), the inhibition at 1 µg/mL (MCF7 [1]) was 1.67%, the inhibition at 10 µg/mL (MCF7 [20]) was 26.9% and the “inhibition zone (IZ)” value (Staphylococcus aureus [3]) was 6 mm. The Activity (Rattus norvegicus [4]) was 53.7%, the inhibition at 25 µg/mL (MCF7 [21]) was 55.5% and the Activity (Rattus norvegicus [8]) was 48.3%. The Activity (Rattus norvegicus [10]) was 42.4%, the “inhibition zone (IZ)” value (Escherichia coli [11]) was 14 mm and the “inhibition zone (IZ)” value (Bacillus subtilis [12]) was 8 mm. The inhibition at 5 µg/mL (MCF7 [13]) was 22.4%, the “inhibition zone (IZ)” value (Pseudomonas aeruginosa [14]) was 9 mm and the inhibition at 50 µg/mL (MCF7 [22]) was 84.1%. For the same compound, the Activity (Rattus norvegicus [17]) was 11.7%, the Activity (Rattus norvegicus [18]) was 27.7% and the IC50 (MCF7 [19]; [23]) was 25.8 µg/mL.

`Cc1[nH]nc2c1C(c1c(F)c(F)c(F)c(F)c1F)C(C#N)=C(N)O2` (stereo unspecified) gave an inhibition at 1 µg/mL (MCF7 [1]) of 1.1%, an MIC (Escherichia coli [2]) of 1.56 µg/mL (≈ 4.56 µM) and an inhibition at 10 µg/mL (MCF7 [20]) of 16.2%. The “inhibition zone (IZ)” value (Staphylococcus aureus [3]) was 18 mm, the MIC (Staphylococcus aureus [5]) was 3.12 µg/mL (≈ 9.13 µM) and the MIC (Pseudomonas aeruginosa [6]) was 1.56 µg/mL (≈ 4.56 µM). The inhibition at 25 µg/mL (MCF7 [21]) was 45.1%, the “inhibition zone (IZ)” value (Escherichia coli [11]) was 14 mm and the “inhibition zone (IZ)” value (Bacillus subtilis [12]) was 15 mm. For the same compound, the inhibition at 5 µg/mL (MCF7 [13]) was 6.96%, the “inhibition zone (IZ)” value (Pseudomonas aeruginosa [14]) was 15 mm and the MIC (Bacillus subtilis [15]) was 3.12 µg/mL (≈ 9.13 µM). For the same compound, the inhibition at 50 µg/mL (MCF7 [22]) was 65.6% and the IC50 (MCF7 [19]; [23]) was 45.5 µg/mL.

`Cc1[nH]nc2c1C(c1ccc(C3C(C#N)=C(N)Oc4n[nH]c(C)c43)cc1)C(C#N)=C(N)O2` (stereo unspecified) was tested, and the inhibition at 1 µg/mL (MCF7 [1]) was 11.4%, the inhibition at 10 µg/mL (MCF7 [20]) was 24.4% and the inhibition at 25 µg/mL (MCF7 [21]) was 24.8%. It also gave an inhibition at 5 µg/mL (MCF7 [13]) of 23.4% and an inhibition at 50 µg/mL (MCF7 [22]) of 26.7%.

Work on `Cc1[nH]nc2c1C(c1cccnc1)C(C#N)=C(N)O2` (stereo unspecified) yielded an inhibition at 1 µg/mL (MCF7 [1]) of 0.41%, an inhibition at 10 µg/mL (MCF7 [20]) of 16.3% and an inhibition at 25 µg/mL (MCF7 [21]) of 25.2%. For the same compound, the inhibition at 5 µg/mL (MCF7 [13]) was 10.1%, the inhibition at 50 µg/mL (MCF7 [22]) was 75% and the IC50 (MCF7 [19]; [23]) was 35.4 µg/mL.

`Cc1ccc(C2C(C#N)=C(N)Oc3[nH]nc(C)c32)cc1` (stereo unspecified) was tested, and the “inhibition zone (IZ)” value (Staphylococcus aureus [3]) was 10 mm, the “inhibition zone (IZ)” value (Bacillus subtilis [12]) was 10 mm and the “inhibition zone (IZ)” value (Pseudomonas aeruginosa [14]) was 15 mm.
